# Screening data: PubChem BioAssay, The Scripps Research Institute Molecular Screening Center
# Shown are actives, neighbours in structure and some others; about 1.2% of the full set was active somewhere.
# HCV NS3 hel inh: inhibitors of HCV NS3 helicase, primary screen, biochemical, Cy5 molecular beacon fluorescence | inhibition, % at 10.9 µM | hit rate 0.56% among 290,000 | NS3 helicase DNA unwinding | Hepatitis C virus NS3 helicase;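 active = inhibition above the mean of all tested compounds plus 3 SD, set per campaign, cut at about 35% in these data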
#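 Assay system: hepatitis C virus NS3 helicase domain fragment enzyme. Also added: annealed dual-labelled DNA beacon duplex, ATP-started. Timing: 1 h reaction at 25 °C, ATP-initiated. Technique: Cy5 fluorescence at 0 and 60 min, beacon hairpin quenching. Evaluation: % inhibition of unwinding. Replication: one well per compound.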
# HCV core dimer: inhibitors of HCV core protein dimerization, primary screen, biochemical, TR-FRET, high-throughput | TR-FRET GST/Flag-core106 dimerization, 1536-well | inhibition, % at 5 µM | hit rate 0.33% among 300,000 | AID 1899, 2009;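 active = inhibition above the mean of all tested compounds plus 3 SD, set per screening campaign, cut at about 45% in these data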
#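 Test system: GST/Flag-tagged HCV core106 proteins; Medium: KF-containing HEPES buffer, pH 7.45, DTT, CHAPS, BSA; Times: compound-protein-antibody incubation 4 h at 22.5 °C; Detection: TR-FRET 671 and 617 nm emission; Benchmarks: wells lacking GST-core106 and wells with excess unlabelled core106.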
# ZTA counter: blocks Epstein-Barr virus ZTA, an EBNA-1 counter-screen | AID 2234 | hit rate 0.15% among 320,000 | ZTA-DNA binding, fluorescence polarization | P03206 | inhibition, % at 11 µM; in the data active = inhibition above about 33%
# Target sequence (P03206 whole entry, looked up): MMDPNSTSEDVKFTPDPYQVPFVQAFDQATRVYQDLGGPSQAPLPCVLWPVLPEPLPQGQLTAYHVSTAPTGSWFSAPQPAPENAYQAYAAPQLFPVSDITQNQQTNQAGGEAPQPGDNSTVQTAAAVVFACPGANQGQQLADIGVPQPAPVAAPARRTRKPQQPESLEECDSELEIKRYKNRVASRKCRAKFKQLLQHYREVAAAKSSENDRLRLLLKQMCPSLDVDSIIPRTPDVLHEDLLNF
# EBNA-1 inhibitor: EBNA-1 DNA-binding inhibitors, primary screen, biochemical, fluorescence polarization; inhibition, % at 14.8 µM; hit rate 0.34% among 300,000; AID 1950, 2009; in the data active = inhibition above about 28%
# NS3 helicase cf: HCV NS3 helicase inhibitors, retest, confirmation, biochemical, Cy5 molecular beacon fluorescence, triplicate. shares compounds with HCV NS3 hel inh. NS3 helicase DNA unwinding. hit rate 31% among 1,600. inhibition, % at 10.9 µM;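 active = inhibition above the mean of all tested compounds plus 3 SD, cutoff set per campaign, cut at about 36% in these data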
# FID counter trip: compounds displacing fluorescent DNA intercalator, artefact control for HCV NS3 helicase inhibitor project, biochemical, FID fluorescence, triplicate; inhibition, % at 7.9 µM; shares compounds with HCV NS3 hel inh; DNA fluorescent intercalator displacement; hit rate 4% among 1,600; in the data active = inhibition above about 37%;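 also: higher means more displacement of ethidium bromide from the DNA hairpin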
# Numbers stand for hits; 0 = inactive; - = no result given.
SMILES,HCV NS3 hel inh,HCV core dimer,ZTA counter,EBNA-1 inhibitor,NS3 helicase cf,FID counter trip
CC1CCCCN1C(=O)Cn1cc(C(=O)c2ccco2)c2ccccc21 (stereo not drawn),38,0,0,0,0,0
Cc1cc(/C=C2/C(=O)NN(c3ccccc3)C2=O)c(C)n1-c1ccc(O)cc1,0,0,0,0,-,-
COc1ccc(NC(=S)Nc2ccc3nc(C)c(C)nc3c2)cc1,0,0,0,0,-,-
CN(C(=O)COC(=O)COc1ccc(Cl)cc1Cl)c1c(N)n(Cc2ccccc2)c(=O)[nH]c1=O,-,0,0,0,-,-
O=c1cc2oc3cc(O)c(O)cc3c(-c3ccccc3O)c-2cc1O,51,-,-,-,102,0
COCCn1c(=NC(=O)c2cc(-c3cccs3)nc3ccccc23)sc2cc(S(N)(=O)=O)ccc21,64,0,0,0,0,0
COC(=O)[C@@]12CCCCN1[C@H](c1ccc(-c3ccc(C(C)=O)cc3)c(OC)c1)[C@@H]1C(=O)N(C)C(=O)[C@@H]12,-,0,0,0,-,-
Cc1ccc(OCC(=O)N/N=C\c2ccc(-c3cccc(C(=O)O)c3)o2)c(C)c1,43,0,0,0,91,0
CC(C(=O)NCCc1ccccc1)N1c2cccc3cccc(c23)S1(=O)=O (stereo not drawn),0,0,0,0,-,-
Cc1cc(NC(=O)CSc2nnc(NC(=O)C3CC(=O)N(c4ccccc4C)C3)s2)no1 (stereo not drawn),0,0,0,0,-,-
COc1ccc(CCNC(=O)CCc2nnc(Cc3ccc4c(c3)OCO4)o2)c(OC)c1,0,0,0,0,-,-
Cc1ccc(N=C2NC(=O)/C(=C\c3ccco3)S2)cc1,40,0,0,0,0,0
Oc1c(Br)cc(Br)c(/C=N/n2c(-c3ccccc3)n[nH]c2=S)c1Br,39.5,0,0,0,68.8,0
CCCCOc1[nH]c2nc(-c3ccco3)n(Cc3ccco3)c(=N)c2c1C#N,39,0,0,0,0,0
CCOC(=O)Nc1ccc([N+](=O)[O-])cc1OC,42.3,0,0,0,0,0
CC(=O)c1sc2nc(-c3ccco3)ccc2c1N,68,0,0,0,46,0
CCOc1ccc(NC(=O)CC2SC(=O)N(c3ccccc3)C2=O)cc1 (stereo not drawn),38,0,0,0,0,0
O=C(CCCN1C(=O)/C(=C\c2cccs2)SC1=S)Nc1cccc(C(=O)O)c1,0,0,0,0,-,-
COC(=O)c1c(-c2ccc(C)cc2)csc1NC(=O)C1CC=CCC1C(=O)O (stereo not drawn),39,0,0,0,53,0
CCOc1ccc(NC(=O)C(=O)NCCN2CCN(C(=O)c3ccc(C)cc3)CC2)cc1,0,0,0,0,-,-
COC(=O)c1cc(N=Cc2c(O)c3ccccc3oc2=O)cc(C(=O)OC)c1,40,0,0,0,0,0
COc1cccc(CN(C)C(=O)[C@@H](NC(=O)c2ccc(C)cc2)C(C)C)c1,0,0,0,0,-,-
S=c1[nH]nc(-c2ccccc2)n1/N=C/C=C/c1ccco1,52.2,0,0,0,0,0
CN(C)S(=O)(=O)c1cccc(NC(=O)COC(=O)/C=C/c2ccco2)c1,0,0,0,0,-,-
O=C(Nc1nnc(SCc2ccc(F)cc2)s1)C1CC(=O)N(c2ccc3c(c2)OCCO3)C1 (stereo not drawn),0,0,0,0,-,-
SMILES,HCV NS3 hel inh,HCV core dimer,ZTA counter,EBNA-1 inhibitor,NS3 helicase cf,FID counter trip
Cn1nc(C(F)(F)F)c(-c2cccc(C(F)(F)F)c2)c1NC(=O)c1nccnc1C(=O)O,51,0,0,0,0,0
Cn1nnnc1SCc1nc2scc(-c3ccc(Cl)cc3)c2c(=O)[nH]1,42,0,0,0,0,0
CCOC(=O)C1=C(C)OC(N)=C(C#N)C1c1ccsc1 (stereo not drawn),0,0,0,0,-,-
O=C(C[C@H]1C(=O)N(Cc2ccccc2)C[C@@H]1Cc1ccccc1)Nc1ccccc1,0,0,0,0,-,-
C=CCN(C(=O)CCC(=O)Nc1cc(C)on1)C(C(=O)NC1CCCC1)c1ccc(CC)cc1 (stereo not drawn),0,0,0,0,-,-
NNC(=O)c1oc2nc(-c3ccco3)cc(-c3ccco3)c2c1N,51,0,0,0,0,0
CCN(Cc1ccccc1)C(=O)c1cc(S(=O)(=O)N2CCOCC2)cn1C,0,0,0,0,-,-
